The text below walks through data of ChEMBL document CHEMBL1136869, “2-Cyclohexylcarbonylbenzimidazoles as potent, orally available and brain-penetrable opioid receptor-like 1 (ORL1) antagonists” (Bioorg Med Chem Lett, 2009).

Calls of active or inactive are those of the source. No cut-off for these calls is given here.

The target in series [1] is T1, Nociceptin receptor (Homo sapiens, UniProt P41146). In words: Displacement of [125I]Tyr14-NC/OFQ from ORL1 receptor.
Series [2] addresses Voltage-gated inwardly rectifying potassium channel KCNH2 (Homo sapiens, UniProt Q12809). Nature of the series: Displacement of [35S]MK499 from human ERG expressed in HEK293 cells. For orientation: Loss of bound radioactivity is the signal in a displacement assay; it reports binding, not function.
The target in series [3] is T1, Nociceptin receptor. In words: Antagonist activity against ORL1 receptor by [S35]GTPgammaS binding. It is filed as functional.
The nature of series [4]: Distribution coefficient, log D at pH 7.4 by shake flask method. Type of series: physicochemical. As to conditions: octanol/water.
A short description of series [5]: Metabolic stability in human liver microsomes assessed as parent compound remaining at 1 uM after 30 mins. The following applies: read-out: Stability. Type of series: ADME, Microsome.
A short description of series [6]: Ratio of drug level in brain to plasma of mouse at 3 mg/kg, sc after 30 mins. Type of series: ADME, organism-based. Details: dose 3 mg/kg, route subcutaneous. A digest of the protocol:
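Mice dosed subcutaneously at 3 mg/kg; brain and plasma sampled 30 min after dosing. Brain level measured as nmol/g tissue alongside plasma concentration; value is the brain-to-plasma (b/p) ratio of these two levels.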

In series [7] the target is Mu-type opioid receptor (Homo sapiens, UniProt P35372). In words: Displacement of [3H]diprenorphin from human mu opioid receptor expressed in CHO cells. Type of series: cell-based. Summed up: (§1)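 Radioligand displacement in CHO cells stably expressing cloned human opioid receptors: [3H]diprenorphin for mu and [3H]U69593 for kappa. IC50 values were reported.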
Chain of Mu-type opioid receptor (P35372 whole entry): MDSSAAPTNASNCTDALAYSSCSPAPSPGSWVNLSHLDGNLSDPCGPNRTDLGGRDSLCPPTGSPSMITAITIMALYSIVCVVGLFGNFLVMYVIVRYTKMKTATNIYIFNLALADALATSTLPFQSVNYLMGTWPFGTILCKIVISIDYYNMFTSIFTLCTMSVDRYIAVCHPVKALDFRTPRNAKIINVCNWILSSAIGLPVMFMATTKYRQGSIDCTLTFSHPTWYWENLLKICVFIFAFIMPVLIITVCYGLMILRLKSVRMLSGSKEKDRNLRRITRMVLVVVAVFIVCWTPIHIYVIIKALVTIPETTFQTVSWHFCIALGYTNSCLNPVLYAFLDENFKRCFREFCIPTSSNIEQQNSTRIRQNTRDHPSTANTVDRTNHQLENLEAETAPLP
For series [8], the target named is Kappa-type opioid receptor (Homo sapiens, UniProt P41145). In words: Displacement of [3H]U69593 from human kappa opioid receptor expressed in CHO cells. It is filed as cell-based. Summed up:
as §1

The nature of series [9]: Oral bioavailability in rat at 3 mg/kg. Type of series: ADME, organism-based. The following applies: in vivo.
Series [10] in a line: Half life in rat at 3 mg/kg, po and 1 mg/kg, iv. It is filed as ADME, organism-based. As to conditions: in vivo.
Series [11] is described as follows: Clearance in rat at 3 mg/kg, po and 1 mg/kg, iv. As to conditions: in vivo. Type of series: ADME, organism-based.
Series [12] is described as follows: Oral bioavailability in dog at 3 mg/kg. It is filed as ADME, organism-based, Canis lupus familiaris. The following applies: in vivo.
A short description of series [13]: Half life in dog at 3 mg/kg, po and 1 mg/kg, iv. Type of series: ADME, organism-based, Canis lupus familiaris. As to conditions: in vivo.
The nature of series [14]: Clearance in dog at 3 mg/kg, po and 1 mg/kg, iv. It is filed as ADME, organism-based, Canis lupus familiaris. As to conditions: in vivo.
Series [15] in a line: Oral bioavailability in monkey at 3 mg/kg. As to conditions: rhesus monkey, in vivo. Type of series: ADME, organism-based, Macaca mulatta.
The nature of series [16]: Half life in monkey at 3 mg/kg, po and 1 mg/kg, iv. It is filed as ADME, organism-based, Macaca mulatta. The following applies: rhesus monkey, in vivo.
Series [17] in a line: Clearance in monkey at 3 mg/kg, po and 1 mg/kg, iv. As to conditions: rhesus monkey, in vivo. It is filed as ADME, organism-based, Macaca mulatta.
Series [18] in a line: Plasma concentration in mouse at 3 mg/kg, sc after 30 mins. Type of series: ADME, organism-based. Further details: dose 3 mg/kg, route subcutaneous.
The subject of series [19] is Brain. In words: Drug level in mouse brain at 3 mg/kg, sc after 30 mins. Type of series: ADME, organism-based. Details: dose 3 mg/kg, route subcutaneous. The following applies: in vivo, 0.5 h.
Series [20] is described as follows: Inhibition of adrenergic alpha1 receptor at 10 uM.
Series [21] has as its target T2, Alpha-1D adrenergic receptor (Homo sapiens) (UniProt P25100).
T2 sequence (whole entry): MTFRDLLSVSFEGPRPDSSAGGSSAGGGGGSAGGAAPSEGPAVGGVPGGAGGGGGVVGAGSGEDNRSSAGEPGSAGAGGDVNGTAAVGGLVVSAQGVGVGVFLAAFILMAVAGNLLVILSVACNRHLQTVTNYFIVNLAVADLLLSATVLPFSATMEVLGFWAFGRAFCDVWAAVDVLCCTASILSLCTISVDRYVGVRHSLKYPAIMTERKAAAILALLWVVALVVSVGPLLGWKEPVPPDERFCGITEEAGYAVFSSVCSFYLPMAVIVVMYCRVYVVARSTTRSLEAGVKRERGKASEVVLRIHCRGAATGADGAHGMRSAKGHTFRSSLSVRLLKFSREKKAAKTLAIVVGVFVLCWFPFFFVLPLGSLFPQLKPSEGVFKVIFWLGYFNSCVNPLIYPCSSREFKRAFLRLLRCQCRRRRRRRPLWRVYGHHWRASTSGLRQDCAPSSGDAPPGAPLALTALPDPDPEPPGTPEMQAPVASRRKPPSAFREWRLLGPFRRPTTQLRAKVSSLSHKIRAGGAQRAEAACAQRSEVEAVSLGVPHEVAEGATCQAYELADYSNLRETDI
Nature of the series: Inhibition of adrenergic Alpha-1D receptor at 10 uM.

Series [22] has as its target Cannabinoid receptor 2 (Homo sapiens) (UniProt P34972). Nature of the series: Inhibition of CB2 receptor at 10 uM.
Series [23] concerns the target Histamine H3 receptor (Homo sapiens) (UniProt Q9Y5N1). Nature of the series: Inhibition of histamine H3 receptor at 10 uM.
Series [24] has as its target T3, High affinity choline transporter 1 (Homo sapiens) (UniProt Q9GZV3).
T3 sequence (whole entry): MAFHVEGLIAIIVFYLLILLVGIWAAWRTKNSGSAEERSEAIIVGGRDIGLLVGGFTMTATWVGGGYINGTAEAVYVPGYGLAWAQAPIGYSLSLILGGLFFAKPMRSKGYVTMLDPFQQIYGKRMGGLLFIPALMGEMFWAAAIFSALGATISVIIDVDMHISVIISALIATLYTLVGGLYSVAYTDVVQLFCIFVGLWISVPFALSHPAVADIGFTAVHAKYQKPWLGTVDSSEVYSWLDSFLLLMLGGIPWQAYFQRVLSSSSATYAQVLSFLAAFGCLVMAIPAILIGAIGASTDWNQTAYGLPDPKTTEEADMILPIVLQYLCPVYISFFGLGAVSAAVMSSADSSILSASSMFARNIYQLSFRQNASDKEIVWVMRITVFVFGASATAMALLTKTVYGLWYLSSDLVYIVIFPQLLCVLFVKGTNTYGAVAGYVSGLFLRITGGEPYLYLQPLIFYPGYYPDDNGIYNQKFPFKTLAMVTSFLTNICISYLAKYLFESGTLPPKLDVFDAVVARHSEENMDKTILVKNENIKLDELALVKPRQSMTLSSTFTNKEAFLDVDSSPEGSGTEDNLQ
Nature of the series: Inhibition of choline transporter at 10 uM.

Series [25] is described as follows: Cmax in dog at 10 mg/kg, iv. It is filed as ADME, organism-based, Canis lupus familiaris. Details: dose 10 mg/kg, route intravenous. As to conditions: in vivo.
The test system of series [26] is Canis familiaris. In words: Toxic effect in anesthetized dog assessed as incidence of cardiovascular events at 10 mg/kg, iv. As to conditions: in vivo. Further details: dose 10 mg/kg, route intravenous. Type of series: toxicity, organism-based, Canis lupus familiaris.
Series [27] concerns Rattus norvegicus. Nature of the series: Antihyperalgesic activity in rat assessed as inhibition of carrageenan-induced hyperalgesia at 30 mg/kg, sc after 1 hr. Details: dose 30 mg/kg. Type of series: functional, organism-based. A digest of the protocol:
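Rats received carrageenin (0.15 ml, 3%) by intraplantar injection 3 h before testing. Compound was given sc, and testing followed 1 h later. Responses to a noxious mechanical stimulus were scored, with significance set at P < 0.05.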

In series [28] the target is Delta-type opioid receptor (Homo sapiens, UniProt P41143). In words: Displacement of [3H]naltrindole from human delta opioid receptor expressed in CHO cells.
Chain of Delta-type opioid receptor (P41143 whole entry): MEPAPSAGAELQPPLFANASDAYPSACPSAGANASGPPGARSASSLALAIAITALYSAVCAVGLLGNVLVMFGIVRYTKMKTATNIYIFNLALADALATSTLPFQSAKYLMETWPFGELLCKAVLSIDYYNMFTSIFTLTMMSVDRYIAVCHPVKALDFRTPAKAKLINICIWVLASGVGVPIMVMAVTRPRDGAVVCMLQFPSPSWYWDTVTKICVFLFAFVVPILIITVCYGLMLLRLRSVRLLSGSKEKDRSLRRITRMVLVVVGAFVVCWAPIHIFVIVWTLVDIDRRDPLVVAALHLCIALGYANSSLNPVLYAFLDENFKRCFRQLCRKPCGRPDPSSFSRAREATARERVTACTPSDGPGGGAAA
The nature of series [29]: Drug level in mouse plasma at 30 mg/kg, po after 1 hr. Type of series: ADME, organism-based. Details: dose 30 mg/kg, route oral.
Series [30] concerns Brain. In words: Drug level in mouse brain at 30 mg/kg, po after 1 hr. Details: dose 30 mg/kg, route oral. As to conditions: in vivo. Type of series: ADME, organism-based.
Series [31] is described as follows: Ratio of drug level in mouse brain to plasma at 30 mg/kg, po after 1 hr. Type of series: ADME, organism-based. Further details: dose 30 mg/kg, route oral.

T1 sequence (P41146 whole entry): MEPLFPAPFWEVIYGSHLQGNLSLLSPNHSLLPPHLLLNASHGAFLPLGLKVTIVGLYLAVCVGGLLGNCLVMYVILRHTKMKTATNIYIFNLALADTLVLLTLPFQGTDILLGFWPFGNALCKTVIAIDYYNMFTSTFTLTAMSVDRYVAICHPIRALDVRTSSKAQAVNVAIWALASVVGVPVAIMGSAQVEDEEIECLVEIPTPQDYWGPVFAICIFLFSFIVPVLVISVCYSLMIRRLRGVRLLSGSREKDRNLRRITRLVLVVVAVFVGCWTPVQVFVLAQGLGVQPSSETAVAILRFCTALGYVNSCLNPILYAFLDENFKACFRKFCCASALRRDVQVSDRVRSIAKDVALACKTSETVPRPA
Chain of Voltage-gated inwardly rectifying potassium channel KCNH2 (Q12809 whole entry): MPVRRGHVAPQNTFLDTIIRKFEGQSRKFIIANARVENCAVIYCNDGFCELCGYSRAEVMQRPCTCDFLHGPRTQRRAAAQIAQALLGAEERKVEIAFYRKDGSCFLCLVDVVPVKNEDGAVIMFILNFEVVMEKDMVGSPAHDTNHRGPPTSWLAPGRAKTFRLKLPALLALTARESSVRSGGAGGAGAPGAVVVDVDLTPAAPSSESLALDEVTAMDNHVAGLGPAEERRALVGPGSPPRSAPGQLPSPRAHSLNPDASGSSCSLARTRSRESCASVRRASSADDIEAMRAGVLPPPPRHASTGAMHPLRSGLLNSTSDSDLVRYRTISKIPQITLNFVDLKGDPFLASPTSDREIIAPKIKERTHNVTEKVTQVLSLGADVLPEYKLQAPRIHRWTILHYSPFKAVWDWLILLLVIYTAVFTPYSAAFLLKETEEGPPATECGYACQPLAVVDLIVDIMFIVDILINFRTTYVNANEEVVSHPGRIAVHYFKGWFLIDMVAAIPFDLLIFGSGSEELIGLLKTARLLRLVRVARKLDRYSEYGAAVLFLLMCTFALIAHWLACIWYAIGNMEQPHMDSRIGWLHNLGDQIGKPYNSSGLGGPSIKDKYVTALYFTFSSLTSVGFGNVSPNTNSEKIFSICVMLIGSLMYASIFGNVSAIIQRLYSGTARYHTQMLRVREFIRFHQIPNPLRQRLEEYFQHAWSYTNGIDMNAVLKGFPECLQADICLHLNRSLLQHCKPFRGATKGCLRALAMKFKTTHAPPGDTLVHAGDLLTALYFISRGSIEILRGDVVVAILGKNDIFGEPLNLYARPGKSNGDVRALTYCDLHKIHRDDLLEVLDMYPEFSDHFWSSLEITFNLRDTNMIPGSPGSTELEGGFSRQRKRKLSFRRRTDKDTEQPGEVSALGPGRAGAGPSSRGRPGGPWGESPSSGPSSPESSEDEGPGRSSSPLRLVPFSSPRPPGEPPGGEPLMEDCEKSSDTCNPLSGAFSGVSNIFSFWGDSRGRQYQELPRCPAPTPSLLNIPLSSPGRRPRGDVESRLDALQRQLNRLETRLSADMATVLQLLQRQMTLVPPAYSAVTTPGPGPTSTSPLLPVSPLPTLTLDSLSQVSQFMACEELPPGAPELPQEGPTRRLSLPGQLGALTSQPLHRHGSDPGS
Chain of Kappa-type opioid receptor (P41145 whole entry): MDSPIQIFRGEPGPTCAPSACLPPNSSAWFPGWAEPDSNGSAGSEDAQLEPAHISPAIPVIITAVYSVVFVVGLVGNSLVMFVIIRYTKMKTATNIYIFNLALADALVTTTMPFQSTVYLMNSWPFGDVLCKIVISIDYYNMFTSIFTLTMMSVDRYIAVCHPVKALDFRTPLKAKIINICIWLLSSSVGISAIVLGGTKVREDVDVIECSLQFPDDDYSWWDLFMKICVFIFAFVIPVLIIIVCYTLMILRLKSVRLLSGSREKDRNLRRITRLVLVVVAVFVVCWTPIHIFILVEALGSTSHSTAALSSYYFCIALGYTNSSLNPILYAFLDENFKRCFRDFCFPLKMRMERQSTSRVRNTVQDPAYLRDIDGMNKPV
Chain of Cannabinoid receptor 2 (Homo sapiens) (P34972 whole entry): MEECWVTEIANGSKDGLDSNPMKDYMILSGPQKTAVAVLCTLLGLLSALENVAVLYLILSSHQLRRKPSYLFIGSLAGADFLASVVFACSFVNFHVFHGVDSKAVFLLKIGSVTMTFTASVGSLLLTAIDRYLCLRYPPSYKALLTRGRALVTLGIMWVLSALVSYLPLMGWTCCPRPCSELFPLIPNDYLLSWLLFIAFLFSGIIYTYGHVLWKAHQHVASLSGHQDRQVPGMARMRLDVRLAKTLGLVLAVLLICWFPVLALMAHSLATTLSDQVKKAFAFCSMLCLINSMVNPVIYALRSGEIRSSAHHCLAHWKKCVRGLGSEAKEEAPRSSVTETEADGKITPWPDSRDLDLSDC
Chain of Histamine H3 receptor (Homo sapiens) (Q9Y5N1 whole entry): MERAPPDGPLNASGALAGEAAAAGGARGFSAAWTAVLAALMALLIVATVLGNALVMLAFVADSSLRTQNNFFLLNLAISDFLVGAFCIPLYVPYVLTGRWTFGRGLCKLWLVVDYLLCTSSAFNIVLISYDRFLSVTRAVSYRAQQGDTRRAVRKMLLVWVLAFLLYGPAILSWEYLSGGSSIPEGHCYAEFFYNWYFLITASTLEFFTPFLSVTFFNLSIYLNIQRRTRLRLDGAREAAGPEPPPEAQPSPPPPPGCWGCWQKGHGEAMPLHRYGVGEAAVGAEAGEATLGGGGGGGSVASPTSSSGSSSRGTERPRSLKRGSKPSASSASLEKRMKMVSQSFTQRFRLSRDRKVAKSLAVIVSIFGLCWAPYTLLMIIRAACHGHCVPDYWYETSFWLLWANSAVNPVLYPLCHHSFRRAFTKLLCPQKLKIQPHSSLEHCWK

Take `CCN1CCN(c2cc3[nH]c(C(=O)[C@]4(C)CC[C@](C)(O)CC4)nc3cc2Cl)CC1`: the half-inhibitory concentration (IC50) in series [1] was 27 nM; in series [2] it was 3100 nM.
For the molecule `CCN1CCN(c2cc3[nH]c(C(=O)[C@]4(C)CC[C@@H](NC(=O)OC)CC4)nc3cc2C)CC1`, the half-maximal inhibitory concentration (IC50) in series [1] is 2 nM; in [3], 5.3 nM; in [2], 3000 nM. In series [4], this molecule registered a logD of 3.1. The remaining at 0.5 h, 1 µM in series [5] was found to be 71%.
For `CCN1CCN(c2cc3[nH]c(C(=O)C4(C)CCC(=O)CC4)nc3cc2Cl)CC1`, the figures for the IC50 in series [1], in series [3] and in series [2] were 9.9 nM, 38 nM and 8500 nM, respectively. Also, in [4], the logD was 3.
For `CCN1CCN(c2cc3[nH]c(C(=O)[C@]4(C)CC[C@@](C)(O)CC4)nc3cc2Cl)CC1`, the Kp at 0.5 h in series [6] came to 2.02. Besides, the concentration for half-maximal inhibition (IC50) in [3] was 1.3 nM; in series [2] it was 20000 nM; in series [7], > 10000 nM; in series [8] it was 1400 nM; in series [28], > 10000 nM. The logD in series [4] was 3.1. Besides, the remaining at 0.5 h, 1 µM in [5] turned out to be 82%. The bioavailability in series [9] was found to be 15%; in series [12] it was 38%; in [15], 8%. Besides, the half-life in series [10] was 0.62 h; in series [13] it was 3.5 h; in series [16], 4 h. Further, the clearance in [11] was 77 mL/min/kg; in [14], 34 mL/min/kg; in series [17], 22 mL/min/kg. The same molecule returned a concentration at 0.5 h in [18] of 1.08 µM. The Drug uptake in series [19] is 2.21 nmol/g. Moreover, the inhibition was 72% in series [20]; 74% in series [21]; 73% in [22]; 50% in series [23]; 62% in series [24]. The molecule also gave a Cmax in [25] of 10.7 µM. Besides, the Activity entry in series [26] is “Non-toxic”. In addition, the result in [27] was Active.
For the molecule `CCN1CCN(c2cc3[nH]c(C(=O)[C@]4(C)CC[C@@H](NC(=O)OC)CC4)nc3cc2Cl)CC1`, the half-inhibitory concentration (IC50) in series [1] was determined as 5.7 nM; in series [3], 7.5 nM; in series [2], 4900 nM. In series [4], this molecule gave a pH-dependent lipophilicity (logD) of 3.7. The remaining at 0.5 h, 1 µM in series [5] stood at 74%.
Molecule `CCN1CCN(c2cc3[nH]c(S[C@]4(C)CC[C@@H](NC(=O)OC)CC4)nc3cc2Cl)CC1` yielded a concentration at 1 h in [29] of 22.2 µM. The same molecule showed a Drug uptake in series [30] of 1.11 nmol/g. For the same molecule, in series [31], the Kp at 1 h came out at 0.05.
In the same order, the values of `CCN1CCN(c2cc3[nH]c(S[C@]4(C)CC[C@@H](N(C)C(C)=O)CC4)nc3cc2Cl)CC1` are 4.56 µM, 0.38 nmol/g and 0.09.
Consider `CCN1CCN(c2cc3[nH]c(C(=O)[C@]4(CC)CC[C@@](C)(O)CC4)nc3cc2Cl)CC1`, for which the IC50 in series [1] was 0.8 nM; in [3], 2.4 nM. In [4], this molecule gave a log distribution coefficient (logD) of 3.6. Further, in series [5], the remaining at 0.5 h, 1 µM stood at 57%.

As usually defined, the IC50 is the concentration that gives 50% inhibition. What is called logD is lipophilicity at a set pH, counting ionised and neutral species. The Kp is the ratio of the level in a tissue or fluid to that in plasma or blood. A word on the bioavailability: it is the share of a dose that reaches the circulation, judged against a reference dose that is usually intravenous. What is called half-life is how long it takes for the measured level to halve. As usually defined, the inhibition is how much of the control response was suppressed. As usually defined, the Cmax is the maximum level reached in the sampled fluid or tissue.
